From ChEMBL document CHEMBL4689842, “EUbOPEN Chemogenomics Library wave 1” (2021)
“And” between values parts separate entries of the source, which are not always exact repeats. Equal entries are not always repeated.

Key:
Assay type in all cases: toxicity, cell-based
Fibroblast [1] = assay: Multiplex assay against human fibroblast; conditions: 24 h, 10 µM, compound concentration 10 uM
In short: (§1)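 Four dyes were applied at seeding to live cells: Hoechst33342, BioTracker Green Microtubule Cytoskeleton Dye, MitoTracker Red and Annexin V Alexa Fluor 680. Imaging after compound addition used a CQ1 microscope at 37°C and 5% CO2. CellPathfinder machine-learning gating then sorted cells into Hoechst high-intensity objects or normal cells, normal cells into healthy, pyknosed or fragmented nuclei, and pyknosed cells into mitotic or apoptotic, with tubulin, mitochondrial-mass and membrane-permeability phenotypes given as per cents of healthy-nucleus cells.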

U2OS [2] = assay: Incucyte cell viability with U2OS; conditions: human, 10 µM, compound concentration 10 uM; further: filed as whole numbers so only -1 and 0 and 1 occur
Fibroblast [3] = assay: Incucyte cell viability with human fibroblast; conditions: 10 µM, compound concentration 10 uM; further: filed as whole numbers so only -1 and 0 and 1 occur
HEK-293T = assay: Incucyte cell viability with HEK293T; conditions: human, 10 µM, compound concentration 10 uM; further: filed as whole numbers so only -1 and 0 and 1 occur
U2OS [4] = assay: Multiplex assay against U2OS; conditions: human, 10 µM, compound concentration 10 uM; in short: as §1
[5] = 0 h, replicate number 1, timepoint 0 hours
[6] = 6 h, replicate number 1, timepoint 6 hours
[7] = 12 h, replicate number 1, timepoint 12 hours
[8] = 18 h, replicate number 1, timepoint 18 hours
[9] = 24 h, replicate number 1, timepoint 24 hours

COc1ccccc1-c1cc(Nc2cccc(CS(N)(=O)=O)c2)ncn1
Population Mitochondria Different-Phenotype (%) (Fibroblast [1]; replicate 1): 4% and 11% | Population Mitotic Cells (%) (Fibroblast [1]; replicate 1): 24% and 33% | Population Normal (%) (Fibroblast [1]; replicate 1): 85% and 89% | Population Pyknosed Nuclei (%) (Fibroblast [1]; replicate 1): 14% and 19% | Total Cell Count (Fibroblast [1]; replicate 1): 267 and 188 | Population Apoptotic (%) (Fibroblast [1]; replicate 2): 50% | Population Fragmented Nuclei (%) (Fibroblast [1]; replicate 2): 54% and 70% | Population Healthy Nuclei (%) (Fibroblast [1]; replicate 2): 40% and 26% | Population Hoechst High Intensity Objects (%) (Fibroblast [1]; replicate 2): 30% and 28% | Population Membrane Permeable-Phenotype (%) (Fibroblast [1]; replicate 2): 21% and 13% | Population Mitochondria Different-Phenotype (%) (Fibroblast [1]; replicate 2): 0% | Population Mitotic Cells (%) (Fibroblast [1]; replicate 2): 50% | Population Normal (%) (Fibroblast [1]; replicate 2): 70% and 71% | Population Pyknosed Nuclei (%) (Fibroblast [1]; replicate 2): 5% and 3% | Population Tubulin-Different-Phenotype (%) (Fibroblast [1]; replicate 2): 28% and 26% | Total Cell Count (Fibroblast [1]; replicate 2): 50 and 80 | Growth Rate (U2OS [2]; [5]): 0 | Growth Rate (U2OS [2]; [6]): 0 | Growth Rate (U2OS [2]; [7]): 0 | Growth Rate (U2OS [2]; [8]): 0 | Growth Rate (U2OS [2]; [9]): 0 | Growth Rate (Fibroblast [3]; [5]): 0 | Growth Rate (Fibroblast [3]; [6]): 0 | Growth Rate (Fibroblast [3]; 6 h, replicate number 2, timepoint 6 hours): 1 | Growth Rate (Fibroblast [3]; [7]): 0 | Growth Rate (Fibroblast [3]; [8]): 0 | Growth Rate (Fibroblast [3]; [9]): 0 | Growth Rate (HEK-293T; [5]): 0 | Growth Rate (HEK-293T; [6]): 0 | Growth Rate (HEK-293T; [7]): 0 | Growth Rate (HEK-293T; [8]): 0 | Growth Rate (HEK-293T; [9]): 0 | Population Apoptotic (%) (U2OS [4]; 12 h, replicate 1): 53% and 27% | Population Fragmented Nuclei (%) (U2OS [4]; 12 h, replicate 1): 10% and 8% | Population Healthy Nuclei (%) (U2OS [4]; 12 h, replicate 1): 82% and 84% | Population Membrane Permeable-Phenotype (%) (U2OS [4]; 12 h, replicate 1): 13% and 7% | Population Mitochondria Different-Phenotype (%) (U2OS [4]; 12 h, replicate 1): 23% and 20% | Population Mitotic Cells (%) (U2OS [4]; 12 h, replicate 1): 46% and 72% | Population Normal (%) (U2OS [4]; 12 h, replicate 1): 93% and 98% | Population Pyknosed Nuclei (%) (U2OS [4]; 12 h, replicate 1): 7% and 6% | Population Tubulin-Different-Phenotype (%) (U2OS [4]; 12 h, replicate 1): 19% and 10% | Total Cell Count (U2OS [4]; 12 h, replicate 1): 160 and 443 | Population Apoptotic (%) (U2OS [4]; 12 h, replicate 2): 0% and 25% | Population Fragmented Nuclei (%) (U2OS [4]; 12 h, replicate 2): 9% | Population Healthy Nuclei (%) (U2OS [4]; 12 h, replicate 2): 75% and 86% | Population Hoechst High Intensity Objects (%) (U2OS [4]; 12 h, replicate 2): 16% and 11% | Population Membrane Permeable-Phenotype (%) (U2OS [4]; 12 h, replicate 2): 17% and 9% | Population Mitochondria Different-Phenotype (%) (U2OS [4]; 12 h, replicate 2): 21% | Population Mitotic Cells (%) (U2OS [4]; 12 h, replicate 2): 100% and 75% | Population Normal (%) (U2OS [4]; 12 h, replicate 2): 83% and 88% | Population Tubulin-Different-Phenotype (%) (U2OS [4]; 12 h, replicate 2): 12% and 34% | Total Cell Count (U2OS [4]; 12 h, replicate 2): 138 and 311 | Population Apoptotic (%) (U2OS [4]; 24 h, replicate 1): 68% and 25% | Population Healthy Nuclei (%) (U2OS [4]; 24 h, replicate 1): 79% and 93% | Population Hoechst High Intensity Objects (%) (U2OS [4]; 24 h, replicate 1): 3% and 2% | Population Membrane Permeable-Phenotype (%) (U2OS [4]; 24 h, replicate 1): 16% and 7% | Population Mitochondria Different-Phenotype (%) (U2OS [4]; 24 h, replicate 1): 30% and 18% | Population Mitotic Cells (%) (U2OS [4]; 24 h, replicate 1): 31% and 75% | Population Normal (%) (U2OS [4]; 24 h, replicate 1): 96% and 97% | Population Tubulin-Different-Phenotype (%) (U2OS [4]; 24 h, replicate 1): 22% | Total Cell Count (U2OS [4]; 24 h, replicate 1): 230 and 545 | Population Apoptotic (%) (U2OS [4]; 24 h, replicate 2): 62% and 50% | Population Healthy Nuclei (%) (U2OS [4]; 24 h, replicate 2): 63% and 91% | Population Mitochondria Different-Phenotype (%) (U2OS [4]; 24 h, replicate 2): 33% and 31% | Population Mitotic Cells (%) (U2OS [4]; 24 h, replicate 2): 37% and 50% | Population Normal (%) (U2OS [4]; 24 h, replicate 2): 78% and 93% | Population Tubulin-Different-Phenotype (%) (U2OS [4]; 24 h, replicate 2): 23% and 33% | Total Cell Count (U2OS [4]; 24 h, replicate 2): 157 and 384
